The source made the active and inactive calls. The rule behind the calls is not given here.
Tests used:
[1] = biological target: T1, 17-beta-hydroxysteroid dehydrogenase type 1 (Homo sapiens) (UniProt P14061); test: Competitive inhibition of 17-beta HSD1 (unknown origin) using [14C]E1/E1 as substrate assessed as transformation of [14C]E1 to [14C]E2 at 0.1 to 0.5 uM after 45 mins by thin layer chromatography
T1 sequence (whole entry): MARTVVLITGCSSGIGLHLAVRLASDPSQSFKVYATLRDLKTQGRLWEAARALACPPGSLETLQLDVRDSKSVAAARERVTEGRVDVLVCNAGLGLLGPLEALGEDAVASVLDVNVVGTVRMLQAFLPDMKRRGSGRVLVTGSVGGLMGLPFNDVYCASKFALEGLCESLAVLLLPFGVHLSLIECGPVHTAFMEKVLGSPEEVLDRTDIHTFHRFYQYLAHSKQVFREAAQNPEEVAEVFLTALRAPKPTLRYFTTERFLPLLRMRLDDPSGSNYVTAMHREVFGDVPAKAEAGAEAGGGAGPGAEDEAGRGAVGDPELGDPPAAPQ
How it was run: (§1)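 Purified 17β-HSD1 in buffer (100 mM Tris, 20% glycerol, 0.2 mg/mL BSA, 2 mM EDTA) with 1 mM NADPH, preincubated at 37 °C with inhibitor (0, 100 or 500 nM), with or without unlabeled E1 (500 nM), over varying times. Then diluted 1:20 with [14C]-E1 (60 nM final), 45 min at 37 °C. Ether extraction, TLC, radiolabel quantification; activity as % of initial; triplicate.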

[2] = tested on: MCF7; test: Cytotoxicity against human estrogen-starved estrogen-sensitive MCF7 cells assessed as cell growth at 1 uM after 7 days by MTS assay relative to control; type: functional; conditions: MCF7, 168 h, read-out: Activity
How it was run: (§2)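 MCF-7 (DMEM-F12) or T-47D (RPMI) cells are kept in medium with insulin (50 ng/mL) and 5% dextran-coated charcoal-treated FBS, seeded at 3000 cells/well. After 48 h, medium is replaced with medium containing compound, renewed every two days, and cells grow seven days. Growth is read by CellTiter 96 aqueous (MTS) assay as % proliferation vs basal control (0%). Scored −/+/++/+++ bands.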

[3] = biological target: T1, 17-beta-hydroxysteroid dehydrogenase type 1 (Homo sapiens); test: Inhibition of 17-beta HSD1 (unknown origin) using [14C]E1 as substrate at 0.1 to 0.5 uM by thin layer chromatography; conditions: TDE = time-dependent effect; how it was run: as §1
[4] = biological target: Cytochrome P450 3A4 (Homo sapiens, UniProt P08684); test: Inhibition of CYP3A4 (unknown origin) by fluorescence assay; type: ADME
How it was run: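 Commercial CYP3A4 kit with dibenzylfluorescein as substrate, read by fluorescence of its enzymatic product. Compound dissolved in DMSO/acetonitrile (5:95). IC50 from means of at least two experiments in triplicate.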

[5] = biological target: T2, 3-keto-steroid reductase/17-beta-hydroxysteroid dehydrogenase 7 (Homo sapiens) (UniProt P56937); test: Inhibition of 17-beta HSD7 (unknown origin) transfected in HEK293 cells using [14C]E1 as substrate at 10 uM; type: cell-based
T2 sequence (whole entry): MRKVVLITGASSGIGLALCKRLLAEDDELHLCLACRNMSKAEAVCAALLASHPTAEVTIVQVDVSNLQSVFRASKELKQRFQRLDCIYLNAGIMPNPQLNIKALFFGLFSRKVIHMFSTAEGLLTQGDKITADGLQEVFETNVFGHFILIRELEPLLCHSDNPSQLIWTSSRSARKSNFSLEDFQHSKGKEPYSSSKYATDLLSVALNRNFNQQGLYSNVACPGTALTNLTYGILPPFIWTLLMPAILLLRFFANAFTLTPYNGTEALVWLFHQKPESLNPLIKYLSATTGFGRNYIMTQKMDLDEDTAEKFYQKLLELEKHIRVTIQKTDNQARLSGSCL
How it was run: (§3)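 Stably transfected HEK-293 cells in stripped-serum MEM with G418 and insulin, seeded 48 h. Then treated with compound in DMSO (<0.5% final) plus 60 nM substrate: [14C]-E2 for 17β-HSD2, [14C]-E1 for 17β-HSD7 and 17β-HSD12. Stopped at 12–25% substrate conversion; ether extraction, TLC, radiolabel quantification; triplicates, at least two experiments.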

[6] = biological target: T3, Very-long-chain 3-oxoacyl-CoA reductase (Homo sapiens) (UniProt Q53GQ0); test: Inhibition of 17-beta HSD12 (unknown origin) transfected in HEK293 cells using [14C]E1 as substrate at 10 uM; type: cell-based; how it was run: as §3
T3 sequence (whole entry): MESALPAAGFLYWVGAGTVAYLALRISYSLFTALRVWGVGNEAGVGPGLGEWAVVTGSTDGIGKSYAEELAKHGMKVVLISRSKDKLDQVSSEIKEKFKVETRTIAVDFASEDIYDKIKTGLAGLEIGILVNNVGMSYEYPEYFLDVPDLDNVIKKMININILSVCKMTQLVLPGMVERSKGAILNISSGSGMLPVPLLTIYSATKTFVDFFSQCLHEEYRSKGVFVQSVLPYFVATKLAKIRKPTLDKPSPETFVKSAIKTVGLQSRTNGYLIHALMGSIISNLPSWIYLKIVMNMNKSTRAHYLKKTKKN

[7] = biological target: T1, 17-beta-hydroxysteroid dehydrogenase type 1 (Homo sapiens); test: Irreversible inhibition of 17-beta HSD1 (unknown origin) using [14C]E1 as substrate at 0.1 to 0.5 uM after 45 mins by thin layer chromatography; how it was run: as §1
[8] = biological target: T4, 17-beta-hydroxysteroid dehydrogenase type 2 (Homo sapiens) (UniProt P37059); test: Inhibition of 17-beta HSD2 (unknown origin) transfected in HEK293 cells using [14C]E2 as substrate at 10 uM; type: cell-based; how it was run: as §3
T4 sequence (whole entry): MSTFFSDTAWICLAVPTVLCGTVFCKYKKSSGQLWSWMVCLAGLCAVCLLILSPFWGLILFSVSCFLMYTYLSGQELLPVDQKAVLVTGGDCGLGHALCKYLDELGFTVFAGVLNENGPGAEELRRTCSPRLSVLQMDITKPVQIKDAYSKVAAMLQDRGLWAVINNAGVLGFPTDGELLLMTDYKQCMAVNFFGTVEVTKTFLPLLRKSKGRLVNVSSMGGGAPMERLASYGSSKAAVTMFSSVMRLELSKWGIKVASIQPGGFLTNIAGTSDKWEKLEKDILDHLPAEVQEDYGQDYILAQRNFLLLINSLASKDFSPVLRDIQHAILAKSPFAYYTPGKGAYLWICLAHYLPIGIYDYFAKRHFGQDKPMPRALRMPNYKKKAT

[9] = biological target: T5, 17-beta-hydroxysteroid dehydrogenase type 1 (Homo sapiens, UniProt P14061); test: Inhibition of 17-beta HSD1 in human T47D cells; type: cell-based
T5 sequence (P14061 whole entry): T1 sequence (whole entry)
How it was run: (§4)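 Intact T-47D cells in RPMI with insulin (50 ng/mL) and 5% dextran-charcoal-treated FBS. After 24 h, inhibitor (from EtOH stock) added at 0.1 or 1 μM for screening or 1 nM–10 μM for IC50, with [14C]-E1 (60 nM), for 24 h. Ether extraction, TLC (toluene/acetone 4:1). IC50 = concentration halving E1→E2 conversion; triplicates, at least two experiments.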

[10] = tested on: MCF7; test: Cytotoxicity against human estrogen-starved estrogen-sensitive MCF7 cells assessed as cell growth at 0.1 uM after 7 days by MTS assay relative to control; type: functional; conditions: MCF7, 168 h, read-out: Activity; how it was run: as §2
[11] = tested on: T47D; test: Cytotoxicity against human estrogen-starved estrogen-sensitive T47D cells assessed as cell growth at 1 uM after 7 days by MTS assay relative to control; type: functional; conditions: 168 h, read-out: Activity; how it was run: as §2
[12] = biological target: T1, 17-beta-hydroxysteroid dehydrogenase type 1 (Homo sapiens); test: Inhibition of 17-beta HSD1 in human T47D cells assessed as transformation of [14C]E1 to [14C]E2 at 0.1 uM after 24 hrs by thin layer chromatography; type: cell-based
How it was run: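 T-47D cells (endogenous 17β-HSD1) are seeded at 3000 cells/well in RPMI with insulin (50 ng/mL) and 5% charcoal-stripped FBS. After 24 h, compound (from EtOH stock, 0.1 μM final) is added with [14C]-E1 (60 nM) for 24 h. Steroids are extracted into diethyl ether, separated by silica TLC (toluene/acetone 4:1) and quantified. Mean ± SD of ≥2 independent experiments in triplicate.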

[13] = tested on: T47D; test: Cytotoxicity against human estrogen-starved estrogen-sensitive T47D cells assessed as cell growth at 0.1 uM after 7 days by MTS assay relative to control; type: functional; conditions: 168 h, read-out: Activity; how it was run: as §2
[14] = biological target: T5, 17-beta-hydroxysteroid dehydrogenase type 1; test: Inhibition of 17-beta HSD1 in human T47D cells assessed as transformation of [14C]E1 to [14C]E2 after 24 hrs by thin layer chromatography; type: cell-based; how it was run: as §4

Sequence of Cytochrome P450 3A4 (P08684 whole entry): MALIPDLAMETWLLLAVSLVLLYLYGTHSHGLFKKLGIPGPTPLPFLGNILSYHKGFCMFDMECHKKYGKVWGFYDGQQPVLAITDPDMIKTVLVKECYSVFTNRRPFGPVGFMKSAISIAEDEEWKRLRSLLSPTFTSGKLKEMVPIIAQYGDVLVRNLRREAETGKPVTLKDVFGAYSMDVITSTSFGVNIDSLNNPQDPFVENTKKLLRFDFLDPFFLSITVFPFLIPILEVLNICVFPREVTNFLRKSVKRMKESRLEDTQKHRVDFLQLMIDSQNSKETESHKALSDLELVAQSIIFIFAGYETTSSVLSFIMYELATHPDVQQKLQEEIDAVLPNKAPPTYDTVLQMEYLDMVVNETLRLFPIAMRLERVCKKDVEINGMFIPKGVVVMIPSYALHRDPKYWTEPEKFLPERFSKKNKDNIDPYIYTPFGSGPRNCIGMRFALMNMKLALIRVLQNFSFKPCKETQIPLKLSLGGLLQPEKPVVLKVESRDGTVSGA

Question: `C[C@]12CC[C@@H]3c4ccc(CCBr)cc4CC[C@H]3[C@@H]1C[C@H](Cc1cccc(C(N)=O)c1)[C@@H]2O` was tested. Which inhibition [1] did it give?
Answer: Its inhibition is “Active”.

Question: And the percent proliferation above basal control at 1 µM [2]?
Answer: The percent proliferation above basal control at 1 µM was 0%.

Question: And the inhibition [3]?
Answer: The inhibition was “tde”.

Question: What about the IC50 [4] of the same compound?
Answer: The IC50 was 3900 nM.

Question: And the inhibition [5]?
Answer: Its inhibition is 9%.

Question: What about the inhibition [6] of the same compound?
Answer: Its inhibition is 34%.

Question: What about the inhibition [7] of the same compound?
Answer: The inhibition was “Active”.

Question: And the inhibition [8]?
Answer: The inhibition was 7%.

Question: And the IC50 [9]?
Answer: Its IC50 is 97 nM.

Question: What about the percent proliferation above basal control at 0.1 µM [10] of the same compound?
Answer: Its percent proliferation above basal control at 0.1 µM is 0%.

Question: What does the source list for `C[C@]12CC[C@@H]3c4ccc(OCCBr)cc4CC[C@H]3[C@@H]1C[C@H](Cc1cccc(C(N)=O)c1)[C@@H]2O`?
Answer: % proliferation above basal control (0% = control) at 1 µM [11]: 0%; inhibition [12]: 37%; percent proliferation above basal control at 0.1 µM [13]: 0%; IC50 [14]: 172 nM

Question: For `C[C@]12CC[C@@H]3c4ccc(CCCBr)cc4CC[C@H]3[C@@H]1C[C@H](Cc1cccc(C(N)=O)c1)[C@@H]2O`, which % proliferation above basal control (0% = control) at 1 µM [11] is on record?
Answer: The % proliferation above basal control (0% = control) at 1 µM was 0%.

Question: And the inhibition [12]?
Answer: The inhibition was 41%.

Question: And the percent proliferation above basal control at 0.1 µM [13]?
Answer: Its percent proliferation above basal control at 0.1 µM is 0%.

Question: What about the IC50 [14] of the same compound?
Answer: Its IC50 is 153 nM.

Reference: ChEMBL document CHEMBL3108749, “Discovery of a non-estrogenic irreversible inhibitor of 17β-hydroxysteroid dehydrogenase type 1 from 3-substituted-16β-(m-carbamoylbenzyl)-estradiol derivatives” (J Med Chem, 2014)
